Shown are actives, neighbours in structure and some others; about 5.8% of the full set was active somewhere.
Pf Dd2 growth: P. falciparum Dd2 growth inhibition; SYBR Green, 72 h; active compounds read low; activity change, % at 10 µM; actives 2.3% (n = 94,000); AID 1159554; in the data active means activity change below about -80%; inconclusive means no clear call, values can overlap the other calls
T cruzi growth-1: inhibitors of T. cruzi proliferation; actives 5.9% (n = 77,000); inhibition, % at 8.34 µM; T. cruzi beta-gal in NIH3T3, GalScreen luminescence, 90 h;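 active means mean inhibition above about 93%, with at least 55% of replicates each passing it, limit read from the data, passing the limit was not always enough; inconclusive means only one of those two conditions holds; inactive means neither condition holds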
GASC1 inh: blocks human GASC-1 (KDM4C) demethylase activity; GST-KDM4C 2-372, H3K9me3 peptide, LANCE TR-FRET; AID 720574; actives 0.15% (n = 96,000); inhibition, % at 12.5 µM; Q9H3R0;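 active means mean replicate inhibition above about 25%, with at least 55% of replicates also reaching it, limit read from the data, passing the limit was not always enough; inconclusive means only one of those two conditions met; inactive means neither condition met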
Target sequence (Q9H3R0 2-372 limits assumed): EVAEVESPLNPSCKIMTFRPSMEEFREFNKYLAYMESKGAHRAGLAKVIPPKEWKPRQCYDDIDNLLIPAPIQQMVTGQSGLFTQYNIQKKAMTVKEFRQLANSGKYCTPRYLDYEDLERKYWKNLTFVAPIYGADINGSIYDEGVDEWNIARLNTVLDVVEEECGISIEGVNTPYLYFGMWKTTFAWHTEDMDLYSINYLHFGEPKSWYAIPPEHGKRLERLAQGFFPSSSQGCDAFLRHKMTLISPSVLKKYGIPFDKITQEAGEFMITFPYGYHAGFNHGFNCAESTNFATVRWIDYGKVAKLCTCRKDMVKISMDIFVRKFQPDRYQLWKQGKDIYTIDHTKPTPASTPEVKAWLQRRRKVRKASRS
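Test system – GST-tagged GASC-1 (JMJD2C) catalytic fragment, aa 2-372 · Medium – HEPES buffer, pH 7.5, plus ascorbate · Reagent – H3K9me3 peptide with Fe(II)/2OG · Compound – one test concentration per compound · Timing – 30 min reaction, 60 min detection, RT · Technique – TR-FRET with Eu antibody and ULight streptavidin, EDTA stop · Read-out basis – inhibition from TR-FRET ratio decrease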
IDH1 R132H inh: inhibitors of human IDH1 R132H. IDH1 R132H reductase, diaphorase/resazurin fluorescence, 60 min. actives 0.18% (n = 70,000). AID 624101. inhibition, % at 10 µM. O75874; in the data active means inhibition above about 34%; inconclusive means no clear call, values can overlap the other calls; inactive means below about 11%;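 further: 0% = DMSO and 100% = no enzyme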
T cruzi growth-2: Trypanosoma cruzi proliferation inhibition | shares compounds with T cruzi growth-1 | T. cruzi beta-gal in NIH3T3, GalScreen luminescence, 90 h | inhibition, % at 8.35 µM | actives 72% (n = 5,600) | AID 651739;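 active means mean replicate inhibition above about 95% and at least 55% of replicates individually reaching it, limit read from the data; inconclusive means only one of the two criteria is met; inactive means neither criterion is met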
T cruzi growth-3: blocks T. cruzi growth in NIH3T3 host cells. shares compounds with T cruzi growth-1. T. cruzi beta-gal in NIH3T3, GalScreen luminescence, 90 h. inhibition, % at 2.09 µM. actives 21% (n = 5,600). AID 651740;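 active means mean inhibition above about 95%, with at least 55% of replicates also reaching it, limit read from the data; inconclusive means meets just one of the two conditions; inactive means meets neither condition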;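 further: plate controls were neutral control median for no effect and positive control median for full effect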
NIH3T3 tox: kills mouse NIH/3T3 fibroblasts. shares compounds with T cruzi growth-1. cytotoxicity (signal decrease), % at 8.35 µM. NIH/3T3 viability, CellTiter-Glo ATP luminescence, 90 h. actives 14% (n = 5,600);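 active means mean signal decrease across replicates above about 35% based on untreated-well scatter, with enough replicates individually passing, limit read from the data; inconclusive means no rule stated though some were filed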;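 further: 0% = median of neutral control wells and 100% = median of positive control wells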
NIH3T3 tox 2: NIH/3T3 (mouse) viability loss; NIH/3T3 viability, CellTiter-Glo ATP luminescence, 90 h; shares compounds with T cruzi growth-1; actives 56% (n = 5,600); inhibition, % at 24.9 µM;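 active means mean loss of cell viability signal at or above a set limit, and enough replicates individually reaching it; inconclusive means meets only the mean limit or only the replicate share; inactive means meets neither condition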;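 further: 0% = median of neutral control wells and 100% = median of positive control wells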
* marks the source's active call; other numbers are inactive results.

COCC#Cc1ccc([C@@H]2[C@@H](CO)N3CCCCN(Cc4cncnc4)C[C@H]23)cc1 was read as Pf Dd2 growth 30.4, T cruzi growth-1 102.8*, GASC1 inh -0.4, T cruzi growth-2 29.3, T cruzi growth-3 18.5, NIH3T3 tox -13.3 and NIH3T3 tox 2 64.7*.
For Cc1cc(Br)c2c(c1)C(O)(CC(=O)c1ccco1)C(=O)N2C (configuration not stated) the results were IDH1 R132H inh 0.4.
COCC#Cc1ccc([C@@H]2[C@H](CO)N3CCCCN(Cc4cncnc4)C[C@@H]23)cc1 was read as Pf Dd2 growth 19.2, T cruzi growth-1 inconclusive, GASC1 inh 1.2, T cruzi growth-2 inconclusive, T cruzi growth-3 34.0, NIH3T3 tox -2.6 and NIH3T3 tox 2 -9.8.
For C[C@H]1CN([C@@H](C)CO)S(=O)(=O)c2ccc(C#CC3CC3)cc2O[C@@H]1CN(C)Cc1cccc(F)c1 the results were Pf Dd2 growth -23.4, GASC1 inh 1.3 and IDH1 R132H inh -2.5.
`COc1ccc(-n2nc3cc(C)c(NC(=S)NC(=O)COc4cccc(C)c4)cc3n2)cc1Cl` gave IDH1 R132H inh -0.1.
C[C@@H]1CN([C@@H](C)CO)S(=O)(=O)c2ccc(C#Cc3cccc(F)c3)cc2O[C@H]1CN(C)C(=O)NC1CCCCC1 was read as Pf Dd2 growth -29.5, GASC1 inh -1.1 and IDH1 R132H inh 4.6.
Screening C[C@@H]1CN([C@H](C)CO)C(=O)c2cccc(NC(=O)Nc3ccc(C(F)(F)F)cc3)c2O[C@H]1CN(C)S(=O)(=O)c1ccc(F)cc1 returned Pf Dd2 growth 9.7, T cruzi growth-1 inconclusive, GASC1 inh -5.2, IDH1 R132H inh 6.4, T cruzi growth-2 107.8*, T cruzi growth-3 33.8, NIH3T3 tox 9.8 and NIH3T3 tox 2 39.3*.
`C[C@H](CO)N1C[C@H](C)[C@@H](CN(C)Cc2ccccc2)Oc2cc(C3=CCCCC3)ccc2S1(=O)=O` gave Pf Dd2 growth -57.4, T cruzi growth-1 115.6*, GASC1 inh 0.3, IDH1 R132H inh 0.2, T cruzi growth-2 100.5*, T cruzi growth-3 101.1*, NIH3T3 tox 45.5* and NIH3T3 tox 2 105.0*.
`CCc1c(O)nc(SCC(=O)N(c2ccccc2)c2ccccc2)[nH]c1=O` gave IDH1 R132H inh 0.1.
For O=C(CSc1nnc(-c2ccncc2)o1)c1ccc2ccccc2c1 the results were IDH1 R132H inh -0.4.
`N#Cc1cccc(-c2ccc([C@@H]3[C@H]4CN(C(=O)Nc5ccccc5)CCCCN4[C@H]3CO)cc2)c1` gave Pf Dd2 growth 18.5, T cruzi growth-1 101.5*, GASC1 inh 0.2, T cruzi growth-2 105.2*, T cruzi growth-3 27.7, NIH3T3 tox 17.4 and NIH3T3 tox 2 42.1*.
Screening Cc1ccc(-c2ccc([C@H]3[C@@H](CO)N4CCCCN(S(=O)(=O)c5cccc(C)c5)C[C@@H]34)cc2)cc1 returned Pf Dd2 growth -45.7 and T cruzi growth-1 85.2.
Screening N#C[C@H]1[C@H](c2ccc(C3=CCCCC3)cc2)[C@@H](CO)N1C(=O)c1cccc(F)c1 returned Pf Dd2 growth -5.2, T cruzi growth-1 98.1*, GASC1 inh -1.3, T cruzi growth-2 100.2*, T cruzi growth-3 40.4, NIH3T3 tox 10.0 and NIH3T3 tox 2 44.8*.
For C[C@H]1CN([C@@H](C)CO)C(=O)c2cc(NC(=O)Nc3ccc(C(F)(F)F)cc3)ccc2O[C@@H]1CN(C)Cc1ccc(-c2ccccc2)cc1 the results were Pf Dd2 growth 2.1, T cruzi growth-1 112.6*, GASC1 inh 2.9, T cruzi growth-2 108.0*, T cruzi growth-3 40.4, NIH3T3 tox 3.1 and NIH3T3 tox 2 104.1*.

Source: PubChem BioAssay
